For assay [1], the system named is MT2. As to the kind of experiment: (§1) Compound tested for the inhibition of HIV-induced cytopathogenicity in MT-2 cells. The note with it: Homo sapiens. In kind it is functional, cell-based. In outline:
(§2)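 MT-2 cells (2 × 10^3/well) infected with 100 TCID50s of HIV-1LAI in presence of various agent concentrations; 37 °C for 7 days. Viability read by MTT (7.5 mg/mL in PBS), 2 h at 37 °C, formazan dissolved in acidified 2-propanol with 4% Triton X-100, OD 570 nm. IC50/IC75 from inhibition of cytopathogenicity; duplicate assays, mean of two or three.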
In general terms: Protection from cytopathic effect is a common read-out in antiviral testing.

For assay [2], the system named is MT2. The assay is described as §1. In kind it is functional. The following applies: Homo sapiens. In outline: as §2
Assay [3] concerns the target Human immunodeficiency virus type 1 protease (Human immunodeficiency virus 1, UniProt Q72874). The assay can be described thus: Inhibitory activity against human immunodeficiency virus 1 protease.

In general, IC50 refers to the concentration at which inhibition is half-maximal. What is called IC75 is the concentration needed for an effect of 75%. Read a low IC75 as greater potency. One may read the Ki as a measure of affinity in units of concentration, obtained from inhibition or displacement. High values mean a looser hold on the target, low ones a stronger hold on the target.

A value given as a limit tells only on which side of the number the result lay.

As to `CC(C)CN(CC(O)C1CCCCCCCCOc2c(O)cccc2C(=O)N1)S(=O)(=O)c1ccc2c(c1)OCO2` (configuration not stated), the IC50 in the assay on MT2 [1] is more than 1 µM. In the assay on MT2 [2], the IC75 is more than 1 µM. Besides, affinity in assay [3] was put at a Ki of 0.003 µM.

In assay [3], `CCCCCCCC(NC(=O)c1cccc(O)c1O)C(O)CN(CC(C)C)S(=O)(=O)c1ccc(OC)cc1` (configuration not stated) registered a Ki of 0.27 µM. `COc1ccc(S(=O)(=O)N(CC(C)C)CC(O)C2CCCCCCCOc3c(O)cccc3C(=O)N2)cc1` (configuration not stated): the affinity in assay [3] corresponds to a Ki of 0.001 µM. The compound `C=CCCCCC(NC(=O)c1cccc(O)c1OCC=C)C(O)CN(CC(C)C)S(=O)(=O)c1ccc(OC)cc1` (configuration not stated) displayed a Ki in assay [3] of 0.012 µM. As to `COc1ccc(S(=O)(=O)N(CC(C)C)CC(O)C2CCCCCCCCOc3c(O)cccc3C(=O)N2)cc1` (configuration not stated), in the assay with MT2 [1], the midpoint of inhibition, the IC50, lay at 0.3 µM. The IC75 with MT2 [2] worked out at 0.74 µM. The Ki in assay [3] worked out at 0.0007 µM. Regarding `C=CCCCCC(NC(=O)c1cccc(O)c1OCCCC=C)C(O)CN(CC(C)C)S(=O)(=O)c1ccc(OC)cc1` (configuration not stated), the Ki in assay [3] is 0.009 µM. Still for that read-out and setting: for `COc1ccc(S(=O)(=O)N(CC(C)C)CC(O)C2CCCC/C=C\COc3c(O)cccc3C(=O)N2)cc1` (configuration not stated) the value was 0.002 µM; for `C=CCCCCC(NC(=O)c1cccc(O)c1OCCC=C)C(O)CN(CC(C)C)S(=O)(=O)c1ccc2c(c1)OCO2` (configuration not stated), 0.02 µM.

For `COc1ccc(S(=O)(=O)N(CC(C)C)CC(O)C2CCCCCCCCCOc3c(O)cccc3C(=O)N2)cc1` (configuration not stated), the IC50 in the assay with MT2 [1] came out at 0.56 µM. The compound further gave an IC75 with MT2 [2] of more than 1 µM. Moreover, the Ki in assay [3] worked out at 0.002 µM.

`CC(C)(C)NC(=O)[C@@H]1C[C@@H]2CCCC[C@@H]2CN1C[C@@H](O)[C@H](Cc1ccccc1)NC(=O)[C@H](CC(N)=O)NC(=O)c1ccc2ccccc2n1` yielded a 50% inhibitory concentration (IC50) in the assay with MT2 [1] of 0.012 µM. The compound further had an IC75 in the assay on MT2 [2] of 0.047 µM. In turn, `CC(C)CN(C[C@@H](O)[C@H](Cc1ccccc1)NC(=O)O[C@H]1CCOC1)S(=O)(=O)c1ccc(N)cc1` came in with an IC50 with MT2 [1] of 0.028 µM. In the assay on MT2 [2], the IC75 is 0.079 µM. Compound `C=CCCCCC(NC(=O)c1cccc(O)c1OCCC=C)C(O)CN(CC(C)C)S(=O)(=O)c1ccc(OC)cc1` (configuration not stated) gave an IC50 in the assay on MT2 [1] of more than 1 µM. The IC75 in the assay on MT2 [2] is more than 1 µM. The same compound displayed a Ki in assay [3] of 0.002 µM.

Source of the values: ChEMBL document CHEMBL1144397, “Structure-based design: synthesis and biological evaluation of a series of novel cycloamide-derived HIV-1 protease inhibitors” (J Med Chem, 2005).
